Measured values published in ChEMBL document CHEMBL1221386, “Synthesis and pharmacological evaluation of 3-aryl-3-azolylpropan-1-amines as selective triple serotonin/norepinephrine/dopamine reuptake inhibitors” (Bioorg Med Chem Lett, 2010).

Key:
[1] = biological target: Sodium-dependent serotonin transporter (Rattus norvegicus) (UniProt P31652); test: Displacement of [3H]paroxetine from SERT in rat cerebral cortex at 100 nM
[2] = biological target: T1, Sodium-dependent serotonin transporter (Homo sapiens, UniProt P31645); test: Inhibition of serotonin reuptake at human SERT expressed in HEK293 cells at 100 nM
Target sequence in this assay (P31645 whole entry, looked up): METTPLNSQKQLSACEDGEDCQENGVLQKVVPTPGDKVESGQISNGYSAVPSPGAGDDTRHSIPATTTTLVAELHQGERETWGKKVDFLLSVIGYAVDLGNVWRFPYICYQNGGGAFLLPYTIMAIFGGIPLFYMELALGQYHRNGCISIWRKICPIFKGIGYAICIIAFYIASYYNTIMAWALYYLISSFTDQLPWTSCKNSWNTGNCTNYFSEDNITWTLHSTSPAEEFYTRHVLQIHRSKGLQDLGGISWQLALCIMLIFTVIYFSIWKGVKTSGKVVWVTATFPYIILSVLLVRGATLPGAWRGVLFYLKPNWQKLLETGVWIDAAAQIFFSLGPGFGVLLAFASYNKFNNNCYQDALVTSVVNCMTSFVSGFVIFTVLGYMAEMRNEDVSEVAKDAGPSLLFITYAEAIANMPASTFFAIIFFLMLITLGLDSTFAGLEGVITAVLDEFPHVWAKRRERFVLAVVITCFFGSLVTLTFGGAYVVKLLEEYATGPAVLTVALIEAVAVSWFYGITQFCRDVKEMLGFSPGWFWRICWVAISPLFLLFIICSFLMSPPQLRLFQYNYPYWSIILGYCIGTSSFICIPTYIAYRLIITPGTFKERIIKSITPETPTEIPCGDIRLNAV

[3] = biological target: T2, Sodium-dependent dopamine transporter (Homo sapiens, UniProt Q01959); test: Inhibition of dopamine reuptake at human dopamine transporter expressed in CHO cells at 100 nM
T2 sequence (Q01959 whole entry): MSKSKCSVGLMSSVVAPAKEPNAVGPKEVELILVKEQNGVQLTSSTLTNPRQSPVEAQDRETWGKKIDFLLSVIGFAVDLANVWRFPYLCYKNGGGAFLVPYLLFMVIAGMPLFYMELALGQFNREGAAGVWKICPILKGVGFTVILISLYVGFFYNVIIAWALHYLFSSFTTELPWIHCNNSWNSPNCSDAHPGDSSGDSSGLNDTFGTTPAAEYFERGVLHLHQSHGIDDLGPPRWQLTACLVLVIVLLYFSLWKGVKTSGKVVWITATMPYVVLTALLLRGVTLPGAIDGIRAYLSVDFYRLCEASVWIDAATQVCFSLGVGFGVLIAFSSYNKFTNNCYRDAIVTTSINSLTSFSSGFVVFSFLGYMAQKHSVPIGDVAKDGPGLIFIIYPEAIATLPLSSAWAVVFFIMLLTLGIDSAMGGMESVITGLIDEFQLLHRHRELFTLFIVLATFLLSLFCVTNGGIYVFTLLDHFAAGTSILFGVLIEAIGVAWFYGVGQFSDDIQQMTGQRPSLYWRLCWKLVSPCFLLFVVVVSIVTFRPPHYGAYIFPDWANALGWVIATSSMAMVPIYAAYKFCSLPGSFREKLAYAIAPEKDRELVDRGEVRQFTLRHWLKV

[4] = biological target: T3, Sodium-dependent noradrenaline transporter (Homo sapiens, UniProt P23975); test: Inhibition of norepinephrine reuptake at human NET expressed in MDCK cells at 100 nM
T3 sequence (P23975 whole entry): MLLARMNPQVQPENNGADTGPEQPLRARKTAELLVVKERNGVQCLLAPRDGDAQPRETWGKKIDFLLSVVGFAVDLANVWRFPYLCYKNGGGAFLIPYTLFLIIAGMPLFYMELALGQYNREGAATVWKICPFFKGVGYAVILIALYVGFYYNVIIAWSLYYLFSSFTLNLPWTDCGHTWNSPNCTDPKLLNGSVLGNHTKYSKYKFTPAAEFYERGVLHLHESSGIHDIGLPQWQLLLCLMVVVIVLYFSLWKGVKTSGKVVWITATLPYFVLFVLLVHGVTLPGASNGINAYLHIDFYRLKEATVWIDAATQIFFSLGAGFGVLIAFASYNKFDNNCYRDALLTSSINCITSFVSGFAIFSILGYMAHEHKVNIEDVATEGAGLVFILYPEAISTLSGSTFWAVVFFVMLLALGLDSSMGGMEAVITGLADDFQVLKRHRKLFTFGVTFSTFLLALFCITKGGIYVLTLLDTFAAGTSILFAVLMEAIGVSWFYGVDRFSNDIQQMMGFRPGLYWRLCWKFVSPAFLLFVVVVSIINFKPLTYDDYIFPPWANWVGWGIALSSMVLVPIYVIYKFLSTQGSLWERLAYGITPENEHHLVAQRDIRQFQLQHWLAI

[5] = biological target: Sodium-dependent serotonin transporter (Rattus norvegicus) (UniProt P31652); test: Displacement of [3H]paroxetine from SERT in rat cerebral cortex at 1 uM; type: tissue-based
Summary of the method: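 Competition binding against 2 nM [3H]paroxetine on freshly prepared rat frontal cortex membranes, homogenized and centrifuged twice at 20,000g, then resuspended in incubation buffer. Tris–HCl pH 7.4 buffer with NaCl and 5 mM KCl. Incubation 2 h at 25 °C, run in triplicate. Nonspecific binding defined with citalopram. Read-out is percent inhibition at 1 µM.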

Mus musculus [6] = test: Antidepressant activity in mouse assessed as reduction of mobility time by forced swimming test at 30 mg/kg, ip; parameters: scale not given: the % may be the effect or the level left; conditions: route intraperitoneal
Mus musculus [7] = test: Potentiation of […]-induced serotonin syndrome like behavior in po dosed mouse; type: functional; conditions: read-out: MED
Summary of the method: (§1)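 Mice, oral dosing. For serotonin potentiation, 5-hydroxytryptophan (5-HTP, serotonin precursor) is given to induce serotonin syndrome-like head twitch/stereotypy counts. Response is expressed as % potentiation relative to control group (0%). Minimal effective dose is the lowest dose reaching p <0.05. Doses are in mg/kg.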

Mus musculus [8] = test: Antidepressant activity in mouse assessed as reduction of mobility time by forced swimming test at 10 mg/kg, po; type: functional; parameters: scale not given: the % may be the effect or the level left
Summary of the method: (§2)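 Mouse forced swimming test with oral dosing. Read-out is immobility time, expressed as % reduction of immobility. Minimal effective dose is the lowest dose with p <0.05. ED50 is given with 95% confidence limits. Doses are in mg/kg.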

Mus musculus [9] = test: Antidepressant activity in po dosed mouse assessed as reduction of mobility time by tail suspension test; type: functional; conditions: read-out: MED
Summary of the method: (§3)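 Mouse tail suspension test with oral dose–response. Read-out is immobility time, reported as % reduction of immobility. Minimal effective dose is the lowest dose giving p <0.05. Doses are in mg/kg.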

Mus musculus [10] = test: Antidepressant activity in mouse assessed as reduction of mobility time at 5 mg/kg, po by tail suspension test; type: functional; parameters: scale not given: the % may be the effect or the level left
Summary of the method: as §3

Mus musculus [11] = test: Anxiolytic activity in mouse assessed as inhibition of marble buried at 30 mg/kg, ip by marble burying test; type: functional; conditions: route intraperitoneal
Mus musculus [12] = test: Antidepressant activity in mouse assessed as change in locomotion at 90 mg/kg, po; type: functional
Mus musculus [13] = test: Potentiation of […]-induced serotonin syndrome like behavior in mouse at 30 mg/kg, po; type: functional
Summary of the method: as §1

Mus musculus [14] = test: Antidepressant activity in mouse assessed as change in locomotion at 60 mg/kg, po; type: functional
Mus musculus [15] = test: Analgesic activity in mouse assessed as reduction of acetic acid-induced writhing at 30 mg/kg
Mus musculus [16] = test: Antidepressant activity in po dosed mouse assessed as reduction of mobility time by forced swimming test; type: functional; conditions: for minimal effective dose: read-out: MED
Summary of the method: as §2

Mus musculus [17] = test: Antidepressant activity in mouse assessed as change in locomotion at 30 mg/kg, po; type: functional
[18] = Half life in rat liver microsomes; type: ADME, Microsome
Summary of the method: (§4)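 Metabolic stability in human or rat liver microsomes. Half-lives measurable up to 60 min.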

[19] = biological target: T2, Sodium-dependent dopamine transporter; test: Inhibition of dopamine reuptake at human dopamine transporter expressed in CHO cells; type: cell-based
Summary of the method: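 CHO-K1 cells stably expressing human DAT, assayed for [3H]DA uptake in duplicate. Nomifensine served as standard. IC50 determined.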

[20] = Half life in human liver microsomes; type: ADME, Microsome
Summary of the method: as §4

[21] = biological target: T1, Sodium-dependent serotonin transporter; test: Inhibition of serotonin reuptake at human SERT expressed in HEK293 cells; type: cell-based
Target sequence in this assay (P31645 whole entry): as the sequence (P31645 whole entry, looked up) above

[22] = biological target: T3, Sodium-dependent noradrenaline transporter; test: Inhibition of norepinephrine reuptake at human NET expressed in MDCK cells; type: cell-based
Mus musculus [23] = test: Anxiolytic activity in mouse assessed as inhibition of marble buried at 10 mg/kg, ip by marble burying test; type: functional; conditions: route intraperitoneal
Mus musculus [24] = test: Potentiation of […]-induced serotonin syndrome like behavior in mouse at 10 mg/kg, po; type: functional
Summary of the method: as §1

Mus musculus [25] = test: Antidepressant activity in mouse assessed as reduction of mobility time at 7 mg/kg, po by tail suspension test; type: functional; parameters: scale not given: the % may be the effect or the level left
Summary of the method: as §3

Sequence of Sodium-dependent serotonin transporter (Rattus norvegicus) (P31652 whole entry): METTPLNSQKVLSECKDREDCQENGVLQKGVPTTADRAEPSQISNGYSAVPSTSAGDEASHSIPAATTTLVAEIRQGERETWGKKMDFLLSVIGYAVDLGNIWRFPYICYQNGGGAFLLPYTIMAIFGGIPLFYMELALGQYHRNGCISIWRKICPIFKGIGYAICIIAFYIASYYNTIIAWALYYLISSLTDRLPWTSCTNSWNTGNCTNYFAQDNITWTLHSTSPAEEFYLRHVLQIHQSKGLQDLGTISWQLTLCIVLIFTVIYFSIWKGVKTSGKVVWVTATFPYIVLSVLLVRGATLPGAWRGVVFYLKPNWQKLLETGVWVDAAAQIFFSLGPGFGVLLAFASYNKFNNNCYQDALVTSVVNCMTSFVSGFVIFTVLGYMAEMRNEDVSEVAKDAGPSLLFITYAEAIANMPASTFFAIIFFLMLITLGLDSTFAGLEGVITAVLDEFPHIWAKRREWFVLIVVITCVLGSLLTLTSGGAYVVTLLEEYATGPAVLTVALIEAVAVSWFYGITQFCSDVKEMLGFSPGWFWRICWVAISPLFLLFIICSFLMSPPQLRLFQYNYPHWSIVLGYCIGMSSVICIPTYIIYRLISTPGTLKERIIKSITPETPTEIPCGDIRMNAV

SMILES: CNCCC(c1ccc(C(F)(F)F)cc1)n1ncnn1 (racemic)
- inhibition [1]: 15.3%

SMILES: CN(C)CCC(c1ccc(Cl)cc1Cl)n1ncnn1 (racemic)
- inhibition [1]: -0.2%

SMILES: CNCCC(c1ccc2cc(OC)ccc2c1)n1ncnn1 (racemic)
- inhibition [2]: 88%
- inhibition [3]: 4%
- inhibition [4]: 70%
- inhibition [1]: 81.2%

SMILES: CN(C)CCC(c1ccc(Cl)c(Cl)c1)n1nccn1 (racemic)
- inhibition [5]: 69.9%

SMILES: CNCCC(c1cccc2ccccc12)n1ncnn1 (racemic)
- inhibition [5]: 51.6%

SMILES: CNCCC(c1ccc2ccccc2c1)n1nnc(-c2ccccc2)n1 (racemic)
- Activity (Mus musculus [6]): 5.5%
- inhibition [5]: 98.4%

SMILES: Clc1ccc([C@]23CNC[C@H]2C3)cc1Cl [AMITIFADINE]
- minimal effective dose (Mus musculus [7]): 30 mg/kg
- Activity (Mus musculus [8]): 18%
- minimal effective dose (Mus musculus [9]): 5 mg/kg
- Activity (Mus musculus [10]): 33.2%
- inhibition in vivo at 30 mg/kg (Mus musculus [11]): 99.1%
- Activity (Mus musculus [12]): 148%
- Activity (Mus musculus [13]): 54%
- Activity (Mus musculus [14]): 131%
- inhibition in vivo at 30 mg/kg (Mus musculus [15]): 93.7%
- ED50 (Mus musculus [16]): 30.1 mg/kg
- minimal effective dose (Mus musculus [16]): 50 mg/kg
- Activity (Mus musculus [17]): 150%

SMILES: CNCCC(c1ccccc1Cl)n1nnc(C)n1 (racemic)
- inhibition [1]: 5.9%

SMILES: CN(C)CCC(c1ccc(Cl)c(Cl)c1)n1ncnn1 (racemic)
- inhibition [2]: 27%
- half-life [18]: 3 min
- IC50 [19]: 78 nM
- half-life [20]: 55 min
- IC50 [21]: 279 nM
- IC50 [22]: 234 nM
- inhibition [3]: 58%
- inhibition [4]: 37%
- inhibition [5]: 72%

SMILES: CNCCC(c1ccc(Cl)c(Cl)c1Cl)n1ncnn1 (racemic)
- inhibition [1]: 39.1%

SMILES: CNCCC(c1ccc(Cl)cc1)n1ncnn1 (racemic)
- inhibition [5]: 41.1%

SMILES: CNCCC(Oc1ccc(C(F)(F)F)cc1)c1ccccc1 (stereo not drawn) [FLUOXETINE]
- minimal effective dose (Mus musculus [7]): 3 mg/kg
- inhibition in vivo at 10 mg/kg (Mus musculus [23]): 60.3%
- minimal effective dose (Mus musculus [16]): 50 mg/kg

SMILES: CNCCC(c1ccc(Br)cc1)n1ncnn1 (racemic)
- inhibition [1]: 10.7%

SMILES: COc1ccc2cc(C(CCN(C)C)n3ncnn3)ccc2c1 (racemic)
- inhibition [2]: 44%
- inhibition [3]: 36%
- inhibition [4]: 39%
- inhibition [1]: 33.6%

SMILES: CNCCC(c1ccc2cc(F)ccc2c1)n1nnc(C)n1 (racemic)
- inhibition [2]: 58%
- half-life [18]: 27 min
- half-life [20]: > 60 min
- inhibition [3]: 10%
- inhibition [4]: 39%
- inhibition [1]: 81.3%

SMILES: CNCCC(c1ccc(Cl)c(Cl)c1)n1nnc(C)n1 (racemic)
- inhibition [5]: 86%

SMILES: CNCC[C@@H](c1ccc2ccccc2c1)n1nnc(C)n1
- inhibition [2]: 82%
- inhibition [3]: 7%
- inhibition [4]: 79%
- inhibition [1]: 60.2%

SMILES: COc1ccc(C(CCN(C)C)n2ncnn2)cc1OC (racemic)
- inhibition [1]: 12.9%

SMILES: CNCC[C@H](c1ccc2ccccc2c1)n1nnc(C)n1
- inhibition [2]: 23%
- inhibition [3]: 3%
- inhibition [4]: 37%
- inhibition [1]: 34.5%

SMILES: CNCCC(c1ccc2cc(Cl)ccc2c1)n1ncnn1 (racemic)
- inhibition [2]: -4%
- inhibition [4]: 20%
- inhibition [5]: 52.1%

SMILES: CN(C)CCC(c1ccc(F)c(F)c1)n1ncnn1 (racemic)
- inhibition [5]: 25.3%

SMILES: CN(C)CCC(c1ccc2cc(F)ccc2c1)n1ncnn1 (racemic)
- inhibition [2]: 61%
- half-life [18]: 3 min
- half-life [20]: > 60 min
- inhibition [3]: 7%
- inhibition [4]: 12%
- inhibition [1]: 74.1%

SMILES: CNCCC(c1ccc2cc(OC)ccc2c1)n1nnc(C)n1 (racemic)
- inhibition [2]: 82%
- inhibition [3]: 3%
- inhibition [4]: 84%
- inhibition [1]: 80.2%

SMILES: CN(C)CCC(c1ccc2ccccc2c1)n1nnc(-c2ccccc2)n1 (racemic)
- inhibition [5]: 92.6%

SMILES: COc1ccc(C(CCN(C)C)n2ncnn2)cc1Cl (racemic)
- inhibition [5]: 39.9%

SMILES: CNCC[C@H](c1ccc(Cl)c(Cl)c1)n1nnc(C)n1
- inhibition [1]: 20%

SMILES: CN(C)CCC(c1ccc(Cl)cc1)n1ncnn1 (racemic)
- inhibition [5]: 32.4%

SMILES: CNCCC(c1ccc2ccccc2c1)n1nnc(C)n1 (racemic)
- inhibition [5]: 93.6%

SMILES: CNCCC(c1ccc2ccccc2c1)n1ncnn1 (racemic)
- inhibition [2]: 78%
- half-life [18]: 12 min
- IC50 [19]: 1240 nM
- half-life [20]: 49 min
- IC50 [21]: 32 nM
- IC50 [22]: 13.3 nM
- inhibition [3]: 10%
- inhibition [4]: 84%
- inhibition [5]: 90.4%

SMILES: CN(C)CCC(c1cccc(Cl)c1)n1ncnn1 (racemic)
- inhibition [1]: -5.6%

SMILES: Cc1nnn(C(CCN(C)C)c2ccc3ccccc3c2)n1 (racemic)
- inhibition [5]: 85%

SMILES: Cc1nnn(C(CCN(C)C)c2ccc(Cl)c(Cl)c2)n1 (racemic)
- inhibition [5]: 69.4%

SMILES: Cc1nnn(C(CCN(C)C)c2ccc3cc(F)ccc3c2)n1 (racemic)
- inhibition [2]: 61%
- inhibition [3]: 6%
- inhibition [4]: 10%
- inhibition [1]: 67.5%

SMILES: Cc1ccc2cc(C(CCN(C)C)n3ncnn3)ccc2c1 (racemic)
- inhibition [5]: 87.7%

SMILES: CN(C)CCC(c1ccc2cc(Cl)ccc2c1)n1ncnn1 (racemic)
- inhibition [2]: 46%
- inhibition [3]: 18%
- inhibition [4]: 32%
- inhibition [5]: 54.3%

SMILES: Cc1nnn(C(CCN(C)C)c2ccc(C(C)(C)C)cc2)n1 (racemic)
- inhibition [1]: -3%

SMILES: CNCCC(c1ccc(OC(F)(F)F)cc1)n1ncnn1 (racemic)
- inhibition [1]: 3.1%

SMILES: CNCCC(c1ccc(Oc2ccccc2)cc1)n1ncnn1 (racemic)
- inhibition [1]: -1.7%

SMILES: CNCCC(c1ccc(Cl)c(Cl)c1)n1ncnn1 (racemic)
- inhibition [2]: 35%
- half-life [18]: > 60 min
- IC50 [19]: 116 nM
- half-life [20]: > 60 min
- IC50 [21]: 181 nM
- IC50 [22]: 69 nM
- inhibition [3]: 48%
- inhibition [4]: 56%
- inhibition [5]: 86%

SMILES: COc1ccc(C(CN(C)C)C2(O)CCCCC2)cc1 (stereo not drawn) [VENLAFAXINE]
- Activity (Mus musculus [24]): 129%
- minimal effective dose (Mus musculus [7]): 10 mg/kg
- minimal effective dose (Mus musculus [9]): 7 mg/kg
- Activity (Mus musculus [25]): 56.3%
- inhibition in vivo at 30 mg/kg (Mus musculus [11]): 82.3%
- Activity (Mus musculus [6]): 35.2%
- Activity (Mus musculus [14]): 139%
- inhibition in vivo at 30 mg/kg (Mus musculus [15]): 70.2%
- ED50 (Mus musculus [16]): 38.4 mg/kg
- minimal effective dose (Mus musculus [16]): 30 mg/kg
- Activity (Mus musculus [17]): 119%

SMILES: CN(C)CCC(c1ccc(OCc2ccccc2)cc1)n1ncnn1 (racemic)
- inhibition [1]: 9.5%

SMILES: CN(C)CCC(c1ccc2ccccc2c1)n1ncnn1 (racemic)
- inhibition [2]: 41%
- half-life [18]: 3 min
- IC50 [19]: 616 nM
- half-life [20]: 50 min
- IC50 [21]: 138 nM
- IC50 [22]: 264 nM
- inhibition [3]: 20%
- Activity (Mus musculus [6]): 43.2%
- inhibition [4]: 30%
- inhibition [5]: 85.1%

SMILES: Cc1ccc(C(CCN(C)C)n2ncnn2)cc1C (racemic)
- inhibition [5]: 49.2%

SMILES: CNCCC(c1ccc2cc(F)ccc2c1)n1ncnn1 (racemic)
- inhibition [2]: 59%
- half-life [18]: 29 min
- half-life [20]: > 60 min
- inhibition [3]: 6%
- inhibition [4]: 25%
- inhibition [1]: 80.1%

SMILES: CNCCC(c1ccc2cc(C)ccc2c1)n1ncnn1 (racemic)
- inhibition [2]: 93%
- inhibition [3]: 3%
- inhibition [4]: 55%
- inhibition [5]: 93.3%
